The full list was thinned out, with hits kept by preference.
T cruzi growth-1: inhibitors of T. cruzi proliferation. AID 624255. 77,000 tested, 5.9% active. inhibition, % at 8.34 µM. T. cruzi beta-gal in NIH3T3, GalScreen luminescence, 90 h;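 active = mean inhibition above about 93%, with at least 55% of replicates each passing it, limit read from the data, passing the limit was not always enough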
IDH1 mut inh: blocks human IDH1 R132H reductase activity. O75874. diaphorase/resazurin fluorescence, 60 min. inhibition, % at 10 µM. 70,000 tested, 0.18% active; in the data active = inhibition above about 34%
Target sequence (O75874 whole entry R132H): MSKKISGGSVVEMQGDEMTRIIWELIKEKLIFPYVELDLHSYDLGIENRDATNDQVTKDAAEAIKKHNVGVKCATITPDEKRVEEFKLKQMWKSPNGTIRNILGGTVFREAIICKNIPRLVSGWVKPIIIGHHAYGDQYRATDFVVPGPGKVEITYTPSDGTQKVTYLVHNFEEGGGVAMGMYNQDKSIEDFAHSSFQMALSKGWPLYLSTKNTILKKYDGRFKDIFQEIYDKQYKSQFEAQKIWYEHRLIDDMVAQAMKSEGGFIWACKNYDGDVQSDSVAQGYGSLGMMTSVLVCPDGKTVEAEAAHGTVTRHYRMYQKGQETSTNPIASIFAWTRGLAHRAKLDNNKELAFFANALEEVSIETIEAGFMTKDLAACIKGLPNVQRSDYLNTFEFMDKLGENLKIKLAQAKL
GASC1 inh: KDM4C (human) demethylase inhibition | AID 720574 | Q9H3R0 | 96,000 tested, 0.15% active | GST-KDM4C 2-372, H3K9me3 peptide, LANCE TR-FRET | inhibition, % at 12.5 µM;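 active = mean replicate inhibition above about 25%, with at least 55% of replicates also reaching it, limit read from the data, passing the limit was not always enough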
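Test system: N-terminal GST-fused human GASC-1 (KDM4C) fragment, residues 2-372; quantity: GASC-1 enzyme at 10 nM final in reaction; dosing: single dose; schedule: 30 min demethylation and 1 h detection at room temperature; signal: LANCE TR-FRET, excitation 340 nm, emissions 618 and 671 nm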
T cruzi growth-2: inhibitors of T. cruzi proliferation; inhibition, % at 8.35 µM; shares compounds with T cruzi growth-1; AID 651739; 5,600 tested, 72% active; T. cruzi beta-gal in NIH3T3, GalScreen luminescence, 90 h;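 active = mean replicate inhibition above about 95% and at least 55% of replicates individually reaching it, limit read from the data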
T cruzi growth-3: inhibitors of T. cruzi proliferation; shares compounds with T cruzi growth-1; 5,600 tested, 21% active; inhibition, % at 2.09 µM; T. cruzi beta-gal in NIH3T3, GalScreen luminescence, 90 h;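 active = mean inhibition above about 95%, with at least 55% of replicates also reaching it, limit read from the data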
NIH3T3 tox: cytotoxicity in mouse NIH/3T3 fibroblasts; shares compounds with T cruzi growth-1; NIH/3T3 viability, CellTiter-Glo ATP luminescence, 90 h; cytotoxicity (signal decrease), % at 8.35 µM; 5,600 tested, 14% active; AID 651742;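 active = mean signal decrease across replicates above about 35% based on untreated-well scatter, with enough replicates individually passing, limit read from the data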
3T3 cytotox 2: NIH/3T3 (mouse) viability loss; shares compounds with T cruzi growth-1; NIH/3T3 viability, CellTiter-Glo ATP luminescence, 90 h; inhibition, % at 24.9 µM; 5,600 tested, 56% active; AID 651744;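 active = mean loss of cell viability signal at or above a set limit, and enough replicates individually reaching it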
Numbers stand for hits; . = inactive; ? = inconclusive; / = no result given; + = active, no number; ! = a repeat was not active.

SMILES	T cruzi growth-1	IDH1 mut inh	GASC1 inh	T cruzi growth-2	T cruzi growth-3	NIH3T3 tox	3T3 cytotox 2
O=C(C[C@H]1CC[C@@H](NS(=O)(=O)c2ccc(F)cc2)[C@H](CO)O1)NC1CCC1	119	.	.	.	.	.	.
CCCNC(=O)[C@H]1[C@H](CO)[C@H]2Cn3c(ccc(-c4ccccc4OC)c3=O)[C@@H]1N2C(=O)NCCC	.	/	.	/	/	/	/
N#C[C@H]1[C@@H](c2ccc(C3=CCCC3)cc2)[C@@H](CO)N1S(=O)(=O)c1ccccc1	.	/	.	/	/	/	/
CC(C)COC(=O)N(C)C[C@H]1OCc2cnnn2CCCC(=O)N([C@@H](C)CO)C[C@H]1C	.	.	/	/	/	/	/
C[C@@H]1CN([C@@H](C)CO)C(=O)c2cccc(NC(=O)c3ccncc3)c2O[C@H]1CN(C)Cc1ccc(C(F)(F)F)cc1	.	.	.	/	/	/	/
N#C[C@H]1[C@H](c2ccc(C#CC3CC3)cc2)[C@@H](CO)N1S(=O)(=O)c1ccccc1	97	/	.	100	103	.	.
COCCNC(=O)[C@H]1[C@H](CO)[C@H]2Cn3c(ccc(-c4ccc(OC)cc4)c3=O)[C@@H]1N2C(=O)NC(C)C	100	/	.	.	.	.	.
COc1ccc(NC(=O)Nc2ccc3c(c2)C(=O)N([C@H](C)CO)C[C@@H](C)[C@H](CN(C)CC2CC2)OCCCC[C@@H](C)O3)cc1	.	/	.	/	/	/	/
COCC(=O)Nc1ccc2c(c1)OC[C@H](C)N(Cc1ccncc1)C[C@@H](C)[C@H](OC)CN(C)C2=O	.	.	.	/	/	/	/
C/C=C/c1ccc2c(c1)O[C@@H](CN(C)C(=O)Cc1ccccc1)[C@@H](C)CN([C@H](C)CO)S2(=O)=O	/	.	.	/	/	/	/
O=C(C1CCOCC1)N1CC[C@H]2[C@H](CO)Nc3ccc(-c4cccc(F)c4)cc3[C@H]21	.	/	.	/	/	/	/
O=C(c1cccc(F)c1)N1CCCCN2[C@H](C1)[C@H](c1ccc(-c3ccc(F)cc3)cc1)[C@@H]2CO	.	/	/	/	/	/	/
Cc1ccc(-c2csc3nc(SCC(=O)O)n(-c4ccccc4)c(=O)c23)cc1	/	.	/	/	/	/	/
COCCNC(=O)C[C@H]1C[C@H]2c3cc(NC(=O)Nc4ccccc4F)ccc3O[C@H]2[C@H](CO)O1	.	.	.	/	/	/	/
CC(C)C#Cc1ccc2c(c1)O[C@@H](CN(C)C(=O)C1CCCCC1)[C@H](C)CN([C@H](C)CO)S2(=O)=O	104	/	.	103	.	?	105
CCNC(=O)[C@H]1[C@H](CO)[C@H]2Cn3c(cccc3=O)[C@H]2N1CC1CCCCC1	+	/	.	.	.	.	.
O=C1CC(SCCc2nc3ccccc3[nH]2)C(=O)N1c1ccc(F)cc1 (centres undefined)	/	.	/	/	/	/	/
Cc1ccsc1/C=N/NC(=O)CCCCCCC(=O)NO	/	.	/	/	/	/	/
COc1cccc(S(=O)(=O)Nc2ccc3c(c2)[C@H]2C[C@H](CC(=O)NCc4cccc(F)c4)O[C@@H](CO)[C@H]2O3)c1	?	.	.	.	.	.	.
C[C@@H]1CN([C@H](C)CO)S(=O)(=O)c2ccc(-c3ccncc3)cc2O[C@H]1CN(C)C(=O)Nc1ccc(C(F)(F)F)cc1	?	.	.	106	.	38	73
COc1cccc(NC(=O)C(C)N(c2ccc(C)c(C)c2)S(C)(=O)=O)c1 (centres undefined)	/	.	/	/	/	/	/
CC(=O)N1[C@@H]2Cn3c(ccc(-c4cncnc4)c3=O)[C@H]1[C@@H](C(=O)NC1Cc3ccccc3C1)[C@@H]2CO	.	/	.	/	/	/	/
C[C@H](CO)N1C[C@H](C)[C@H](CN(C)Cc2cccnc2)Oc2ncc(C#Cc3cccnc3)cc2C1=O	.	/	.	/	/	/	/
C[C@H]1CN([C@@H](C)CO)C(=O)c2cc(NC(=O)Nc3cccc4ccccc34)ccc2O[C@@H]1CN(C)Cc1ccc(C(F)(F)F)cc1	87	/	.	109	.	.	.
CC(C)COC(=O)N(C)C[C@@H]1OCc2cnnn2CCCC(=O)N([C@H](C)CO)C[C@H]1C	101.4!	/	.	.	.	.	.
Cc1cc(C(=O)Nc2cccc3c2O[C@@H](CN(C)C(=O)NC(C)C)[C@H](C)CN([C@@H](C)CO)C3=O)n(C)n1	/	/	.	/	/	/	/
Cc1ccc(-c2ccc3c(c2)O[C@@H](CN(C)C(=O)C2CCCCC2)[C@H](C)CN([C@@H](C)CO)S3(=O)=O)cc1	120.1	/	.	107.6	?	.	96.5
